Measured values: ChEMBL document CHEMBL1240400, “Comparative in vitro activities of nemonoxacin (TG-873870), a novel nonfluorinated quinolone, and other quinolones against clinical isolates” (2010)
Values after ≈ are worked out from the molar mass of the structure shown.

Columns and labels:
Type in all cases: functional
[1] = system: Proteus mirabilis; test: Antibacterial activity against Proteus mirabilis by broth dilution method
[2] = system: Streptococcus viridans; test: Antibacterial activity against Streptococcus viridans by broth dilution method
Summary of the method: (§1)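 Streptococci were tested by CLSI broth microdilution in Mueller-Hinton broth with 3% lysed horse blood, seeded from a 0.5 McFarland suspension. Incubated overnight at 35°C in ambient air, with quality control strains in each run. MIC taken over a per-agent dilution range.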

[3] = system: Klebsiella pneumoniae; test: Antibacterial activity against Klebsiella pneumoniae by broth dilution method
Summary of the method: (§2)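 Broth microdilution per CLSI in panels spanning a dilution range of each agent. Cation-adjusted Mueller-Hinton broth, final inoculum 5 × 10^5 CFU/ml from a 0.5 McFarland suspension. Incubated overnight at 35°C in ambient air, with quality control strains in each run. MIC reported; values at or below the lowest concentration tested are given as that concentration.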

[4] = system: Pseudomonas aeruginosa; test: Antibacterial activity against Pseudomonas aeruginosa by broth dilution method
[5] = system: Staphylococcus; test: Antibacterial activity against methicillin resistant coagulase negative Staphylococcus by broth dilution method
[6] = system: Neisseria gonorrhoeae; test: Antibacterial activity against ciprofloxacin resistant Neisseria gonorrhoeae isolates by broth dilution method
Summary of the method: (§3)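 Neisseria gonorrhoeae clinical isolates tested by CLSI broth microdilution in Mueller-Hinton broth with 3% lysed horse blood, inoculated from a 0.5 McFarland suspension. Plates were incubated overnight at 35°C in 5% CO2, and the MIC was read as the lowest inhibitory concentration. Quality control strains were included in each run.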

[7] = system: Streptococcus pneumoniae; test: Antibacterial activity against Levofloxacin resistant Streptococcus pneumoniae by broth dilution method
Summary of the method: (§4)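 Streptococcus pneumoniae clinical isolates tested by CLSI broth microdilution. A 0.5 McFarland suspension was diluted into Mueller-Hinton broth with 3% lysed horse blood, then tested against serial drug dilutions. Plates were incubated overnight at 35°C in ambient air, and the MIC was read as the lowest inhibitory concentration. Quality control strains were included in each run.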

[8] = system: Streptococcus pyogenes; test: Antibacterial activity against Streptococcus pyogenes by broth dilution method; summary of the method: as §1
[9] = system: Haemophilus influenzae; test: Antibacterial activity against Haemophilus influenzae by broth dilution method
Summary of the method: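 Broth microdilution per CLSI using Haemophilus Test Medium broth, seeded from a 0.5 McFarland suspension. Incubated overnight at 35°C in ambient air, with quality control strains in each run. MIC read against a tested dilution range; values at the low limit are given as the lowest concentration.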

[10] = system: Staphylococcus epidermidis; test: Antibacterial activity against methicillin resistant coagulase negative Staphylococcus epidermidis by broth dilution method
[11] = system: Acinetobacter baumannii; test: Antibacterial activity against Acinetobacter baumannii by broth dilution method; summary of the method: as §2
[12] = system: Neisseria gonorrhoeae; test: Antibacterial activity against moxifloxacin resistant Neisseria gonorrhoeae isolates by broth dilution method; summary of the method: as §3
[13] = system: Escherichia coli; test: Antibacterial activity against ciprofloxacin susceptible Escherichia coli by broth dilution method; summary of the method: as §2
[14] = system: Escherichia coli; test: Antibacterial activity against ciprofloxacin resistant Escherichia coli by broth dilution method
Summary of the method: (§5)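 Clinical isolates tested by CLSI broth microdilution in panels holding serial twofold drug dilutions in cation-adjusted Mueller-Hinton broth. Final inoculum 5 × 10^5 CFU/ml was made from a 0.5 McFarland suspension. Plates were incubated overnight at 35°C in ambient air, and the MIC was read as the lowest concentration inhibiting growth. Quality control strains were included in each run.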

[15] = system: Neisseria gonorrhoeae; test: Antibacterial activity against levofloxacin resistant Neisseria gonorrhoeae isolates by broth dilution method; summary of the method: as §3
[16] = system: Citrobacter freundii; test: Antibacterial activity against Citrobacter freundii by broth dilution method; summary of the method: as §2
[17] = system: Enterobacter cloacae; test: Antibacterial activity against Enterobacter cloacae by broth dilution method
[18] = system: Enterococcus faecium; test: Antibacterial activity against vancomycin resistant Enterococcus faecium by broth dilution method; summary of the method: as §5
[19] = system: Staphylococcus aureus; test: Antibacterial activity against ciprofloxacin and methicillin resistant Staphylococcus aureus by broth dilution method; summary of the method: as §5
[20] = system: Streptococcus pneumoniae; test: Antibacterial activity against Levofloxacin susceptible Streptococcus pneumoniae by broth dilution method; summary of the method: as §4
[21] = system: Staphylococcus aureus; test: Antibacterial activity against ciprofloxacin susceptible and methicillin resistant Staphylococcus aureus by broth dilution method; summary of the method: as §5
[22] = system: Staphylococcus aureus; test: Antibacterial activity against methicillin susceptible Staphylococcus aureus by broth dilution method
[23] = system: Enterococcus faecalis; test: Antibacterial activity against vancomycin resistant Enterococcus faecalis by broth dilution method
[24] = system: Streptococcus agalactiae; test: Antibacterial activity against Streptococcus agalactiae by broth dilution method; summary of the method: as §1
[25] = system: Enterococcus faecalis; test: Antibacterial activity against Enterococcus faecalis by broth dilution method
[26] = system: Enterococcus faecium; test: Antibacterial activity against Enterococcus faecium by broth dilution method; summary of the method: as §5

O=C(O)c1cn(C2CC2)c2cc(N3CCNCC3)c(F)cc2c1=O [CIPROFLOXACIN]
MIC50 [1]: 2 µg/mL (≈ 6.04 µM)
MIC90 [1]: > 16 µg/mL
MIC50 [2]: 1 µg/mL (≈ 3.02 µM)
MIC90 [2]: 4 µg/mL (≈ 12.1 µM)
MIC50 [3]: 4 µg/mL (≈ 12.1 µM)
MIC90 [3]: > 16 µg/mL
MIC50 [4]: 4 µg/mL (≈ 12.1 µM)
MIC90 [4]: > 16 µg/mL
MIC50 [5]: 0.5 µg/mL (≈ 1.51 µM)
MIC90 [5]: > 16 µg/mL
MIC [6]: 2 µg/mL (≈ 6.04 µM)
MIC50 [7]: > 16 µg/mL
MIC90 [7]: > 16 µg/mL
MIC50 [8]: 1 µg/mL (≈ 3.02 µM)
MIC90 [8]: 4 µg/mL (≈ 12.1 µM)
MIC50 [9]: 0.25 µg/mL (≈ 0.754 µM)
MIC90 [9]: 16 µg/mL (≈ 48.3 µM)
MIC50 [10]: 0.5 µg/mL (≈ 1.51 µM)
MIC90 [10]: > 16 µg/mL
MIC50 [11]: 4 µg/mL (≈ 12.1 µM)
MIC90 [11]: > 16 µg/mL
MIC [12]: 0.5 µg/mL (≈ 1.51 µM)
MIC50 [13]: 0.25 µg/mL (≈ 0.754 µM)
MIC90 [13]: 1 µg/mL (≈ 3.02 µM)
MIC50 [14]: > 16 µg/mL
MIC90 [14]: > 16 µg/mL
MIC [15]: 1 µg/mL (≈ 3.02 µM)
MIC50 [16]: ≤ 0.06 µg/mL
MIC90 [16]: 2 µg/mL (≈ 6.04 µM)

CN(C)c1cc(NC(=O)CNC(C)(C)C)c(O)c2c1C[C@H]1C[C@H]3[C@H](N(C)C)C(O)=C(C(N)=O)C(=O)[C@@]3(O)C(O)=C1C2=O [TIGECYCLINE]
MIC50 [1]: 2 µg/mL (≈ 3.41 µM)
MIC90 [1]: 4 µg/mL (≈ 6.83 µM)
MIC50 [2]: 0.06 µg/mL (≈ 0.102 µM)
MIC90 [2]: 0.12 µg/mL (≈ 0.205 µM)
MIC50 [3]: 0.5 µg/mL (≈ 0.854 µM)
MIC90 [3]: 1 µg/mL (≈ 1.71 µM)
MIC50 [4]: 8 µg/mL (≈ 13.7 µM)
MIC90 [4]: > 8 µg/mL
MIC50 [17]: 0.5 µg/mL (≈ 0.854 µM)
MIC90 [17]: 2 µg/mL (≈ 3.41 µM)
MIC50 [5]: 0.25 µg/mL (≈ 0.427 µM)
MIC90 [5]: 0.5 µg/mL (≈ 0.854 µM)
MIC50 [7]: 0.06 µg/mL (≈ 0.102 µM)
MIC90 [7]: 0.06 µg/mL (≈ 0.102 µM)
MIC50 [8]: 0.03 µg/mL (≈ 0.0512 µM)
MIC90 [8]: 0.06 µg/mL (≈ 0.102 µM)
MIC50 [18]: 0.06 µg/mL (≈ 0.102 µM)
MIC90 [18]: 0.12 µg/mL (≈ 0.205 µM)
MIC50 [19]: 0.25 µg/mL (≈ 0.427 µM)
MIC90 [19]: 0.5 µg/mL (≈ 0.854 µM)
MIC [20]: 0.08 µg/mL (≈ 0.137 µM)
MIC50 [20]: 0.03 µg/mL (≈ 0.0512 µM)
MIC90 [20]: 0.06 µg/mL (≈ 0.102 µM)
MIC50 [9]: 0.5 µg/mL (≈ 0.854 µM)
MIC90 [9]: 1 µg/mL (≈ 1.71 µM)
MIC50 [10]: 0.25 µg/mL (≈ 0.427 µM)
MIC90 [10]: 0.5 µg/mL (≈ 0.854 µM)
MIC50 [21]: 0.25 µg/mL (≈ 0.427 µM)
MIC90 [21]: 0.25 µg/mL (≈ 0.427 µM)
MIC50 [11]: 1 µg/mL (≈ 1.71 µM)
MIC90 [11]: 2 µg/mL (≈ 3.41 µM)
MIC50 [22]: 0.12 µg/mL (≈ 0.205 µM)
MIC90 [22]: 0.25 µg/mL (≈ 0.427 µM)
MIC50 [23]: 0.25 µg/mL (≈ 0.427 µM)
MIC90 [23]: 0.25 µg/mL (≈ 0.427 µM)
MIC [24]: 0.03 µg/mL (≈ 0.0512 µM)
MIC50 [24]: 0.03 µg/mL (≈ 0.0512 µM)
MIC90 [24]: 0.06 µg/mL (≈ 0.102 µM)
MIC50 [25]: 0.25 µg/mL (≈ 0.427 µM)
MIC90 [25]: 0.25 µg/mL (≈ 0.427 µM)
MIC50 [26]: 0.06 µg/mL (≈ 0.102 µM)
MIC90 [26]: 0.12 µg/mL (≈ 0.205 µM)
MIC50 [13]: 0.25 µg/mL (≈ 0.427 µM)
MIC90 [13]: 0.5 µg/mL (≈ 0.854 µM)
MIC50 [14]: 0.25 µg/mL (≈ 0.427 µM)
MIC90 [14]: > 8 µg/mL
MIC [16]: 0.25 µg/mL (≈ 0.427 µM)
MIC50 [16]: 0.25 µg/mL (≈ 0.427 µM)
MIC90 [16]: 0.5 µg/mL (≈ 0.854 µM)
